Assay outcomes (PubChem)
Ecoli tolC: blocks growth of E. coli BW25113 tolC mutant; OD615; growth inhibition, % at 10 µM (by protocol); actives 2.2% (n = 65,000);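 active = growth inhibition at or above a cutoff equal to the mean over every tested compound plus 3 SD, cut at about 60% in these data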;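 also: growth measured after 20 h incubation at 37 °C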
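Assay system: tolC-deleted E. coli BW25113. Medium: kanamycin-containing LB broth (50 µg/mL). Dosing: 10 µM final, single dose. Timing: bacterial growth with compound for 20 h at 37 °C. Detection: A615 absorbance measurement. Read-out basis: growth inhibition in percent.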
CYP2C19 act: increases human CYP2C19 enzyme activity; P33261; recombinant CYP2C19, luciferin-H EGE luminescence; stronger effect = higher value; 0 = fully inhibited enzyme, 1 = untreated enzyme; activation factor at 5 µM; 96,000 tested, under 10 active; AID 1025;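 active = activation factor of at least 2 at 5 µM in the primary screen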
Target sequence (P33261 whole entry, looked up): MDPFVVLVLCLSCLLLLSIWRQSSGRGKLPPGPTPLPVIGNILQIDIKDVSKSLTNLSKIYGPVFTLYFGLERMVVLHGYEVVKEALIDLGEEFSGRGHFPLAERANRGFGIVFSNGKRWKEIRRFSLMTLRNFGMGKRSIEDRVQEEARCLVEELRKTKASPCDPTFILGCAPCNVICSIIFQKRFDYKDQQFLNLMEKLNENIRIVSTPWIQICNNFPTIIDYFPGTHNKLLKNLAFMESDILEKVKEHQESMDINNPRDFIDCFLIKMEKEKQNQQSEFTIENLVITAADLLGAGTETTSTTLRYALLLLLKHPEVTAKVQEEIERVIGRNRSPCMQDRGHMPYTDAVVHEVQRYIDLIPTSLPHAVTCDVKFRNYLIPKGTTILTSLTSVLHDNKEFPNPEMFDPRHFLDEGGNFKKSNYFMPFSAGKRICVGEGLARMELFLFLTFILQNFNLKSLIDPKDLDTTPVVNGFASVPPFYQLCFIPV
CYP2C9 inhib: inhibitors of human CYP2C9 | CYP2C9 Supersomes, luciferin-H conversion, luminescence | actives 20% (n = 96,000) | inhibition, % at 5 µM | P11712;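 active = blocking of liver enzyme CYP2C9 beyond about 50% at 5 µM, limit read from the data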
CYP2C19 inh: blocks human cytochrome P450 2C19. P33261. CYP2C19 Supersomes, luciferin-H EGE luminescence, 30 min. inhibition, % at 5 µM. actives 21% (n = 96,000);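 active = CYP2C19 inhibition above a set limit at 5 µM in the primary screen, cut at about 50% in these data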
CYP2C9 act: CYP2C9 (human) activation | P11712 | recombinant CYP2C9, luciferin-H conversion, luminescence; stronger effect = higher value; factor 1 = untreated enzyme, 0 = blocked | activation factor at 5 µM | actives 1.4% (n = 96,000) | AID 1024;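 active = activation factor of 2 or more for CYP2C9 at a 5 µM dose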
Ecoli WT expand: blocks growth of wild type E. coli BW25113; OD600 absorbance; growth inhibition, % at 100 µM; actives 0.15% (n = 98,000); AID 710;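 active = growth inhibition above about 50% at one test dose, limit read from the data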;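 also: growth measured after 20 h incubation at 37 °C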
Large screens that a line does not name were inactive. An excerpt weighted towards active compounds, which were near 29% of everything screened.

Cc1ccc(CNC(=O)c2ccc(Cn3nc(C)c(Cl)c3C)o2)cc1	CYP2C19 inh 78
CCCN(CCC)S(=O)(=O)c1ccc(C(=O)Nc2ccc(OCC(=O)N3CCOCC3)cc2)cc1	CYP2C9 inhib 80 (no result: Ecoli tolC)
COc1ccc(-c2ccc(-c3noc(C(C)C)n3)c(OC)n2)cc1	CYP2C9 inhib 72, CYP2C19 inh 66
CC1CC(C)CN(CC(=O)N2CCc3[nH]c4ccccc4c3C2)C1 (stereo unspecified)	CYP2C19 inh 66
COC(=O)c1ccc(NC(=O)CCn2cccc2)cc1	none
Cn1c(CC(=O)Nc2ccc(Cl)c(Cl)c2)nnc1SCC(=O)Nc1nccs1	none (no result: Ecoli tolC)
Cc1ccc(NC(=O)CN(C)C(=O)CSc2nc3ccccc3o2)cc1	none (no result: Ecoli tolC)
COc1cccc(Nc2nc(-c3sc(NC(=O)c4ccccc4)nc3C)cs2)c1	CYP2C9 inhib 58.6 (no result: Ecoli tolC)
Cc1ccc(N=Nc2c(N)[nH]n3c(=O)c4c(nc23)CCCC4)cc1	none (no result: Ecoli tolC)
CCCS(=O)(=O)N1CCCC(C(=O)NCC2CCCO2)C1 (stereo unspecified)	none
Cc1nc(C)n(CC(O)COc2ccc3ccccc3c2)n1 (stereo unspecified)	CYP2C19 inh 70
CC1Cc2nc(SCC(=O)Nc3ccc4c(c3)OCO4)n(Cc3ccccc3)c(=O)c2S1 (stereo unspecified)	CYP2C9 inhib 74.8, CYP2C19 inh 83.5
CN1CCN(C(=O)NC2CCCN2S(=O)(=O)c2ccc(Cl)cc2)CC1 (stereo unspecified)	none
CNc1cc(C(F)(F)F)nc(-c2ccccn2)n1	none (no result: Ecoli tolC)
CCOC(=O)c1sc(N)c(C(=O)OCC)c1COC(=O)C1CC(=O)N(Cc2ccco2)C1 (stereo unspecified)	CYP2C9 inhib 98.2, CYP2C19 inh 91.1
COc1ccc(NS(=O)(=O)c2ccc(OCC(=O)N3CCCC3)cc2)cc1	none
CCOc1ccc(OCC)c(NC(=O)CSCC(=O)O)c1	none
O=C(Nc1cccc(-c2nnc(-c3ccccc3)o2)c1)c1ccco1	none (no result: Ecoli WT expand)
CN(C)C(=O)CSCc1c(Cl)cccc1Cl	none (no result: Ecoli tolC)
N#CCCN(C(=O)Nc1ccc(Cl)cc1)c1ccccc1	none
O=C(OCc1ccccc1)c1cn(-c2ccccc2)nc1-c1ccncc1	CYP2C19 inh 52 (no result: Ecoli tolC)
CC1CCN(C(=O)CSc2nncn2-c2ccccn2)CC1	none
Cc1ccc2[nH]c3c(c2c1)CN(C(=O)CN1CCCc2ccccc21)CC3	none
O=C1CS/C(=C\[N+](=O)[O-])N1c1ccc(OC(F)(F)F)cc1	none (no result: Ecoli tolC)
CCOC(=O)CSc1nnc(CNC(=O)Cc2ccccc2)n1C	none
COC(=O)c1ccc(C)c(NS(=O)(=O)c2ccc3c(c2)OCCO3)c1	CYP2C9 inhib 62, CYP2C19 inh 91
COC(=O)c1c(NC(=O)CSc2nnnn2-c2ccccc2)sc2c1CCCC2	CYP2C9 inhib 72
O=C(O)c1cc2sccc2s1	none
NC(=O)C1(N2CCCCC2)CCN(C2CC(=O)N(Cc3cccs3)C2=O)CC1 (stereo unspecified)	none
Cc1cc(N2CCN(c3ccccc3)CC2)nc(-c2ccccc2)n1	Ecoli tolC 76.9, CYP2C19 inh 85.7
Cc1ccc(O)c(NC(=O)c2cccc(NC(=O)c3ccco3)c2)c1	CYP2C19 inh 53
CCOCCCn1c(SCC(=O)NC(C)(C)C)nc2ccccc2c1=O	none
COc1ccc(N(CC(=O)Nc2ccc(C)cn2)S(=O)(=O)c2c(C)noc2C)cc1	CYP2C9 inhib 70.1, CYP2C19 inh 72.7
CCS(=O)(=O)N1CCC(C(=O)NCCCN2CCN(c3ccccc3F)CC2)CC1	none
O=C(COc1cccc(NC(=O)c2ccco2)c1)c1ccc(F)cc1	none
CCCCOC(=O)n1c(SCC(=O)N(C)C)nc2ccccc21	CYP2C9 inhib 77.1
CCN(c1ccc2c(c1)OCO2)S(=O)(=O)c1cc(Br)cc2c1N(C(C)=O)CC2	CYP2C19 inh 56.0 (no result: Ecoli tolC)
O=C(Cc1ccccc1)Nc1ccc(N2CCN(Cc3ccccc3F)CC2)cc1	none (no result: Ecoli tolC)
Cc1cc(S(=O)(=O)N(C)CCc2ccccc2)ccc1-n1cnnn1	CYP2C19 inh 57
Cc1cccc(C(=O)NNC(=O)c2ccc(Cl)cc2)c1O	CYP2C19 inh 50, CYP2C9 act 2.9 (no result: Ecoli tolC)
CC1(C)NC(=O)N(CC(O)CNC23CC4CC(CC(C4)C2)C3)C1=O (stereo unspecified)	none
